Arr AP2 block – inhibitors of beta-arrestin/AP2 binding, primary screen, biochemical, GPCR trafficking, flow cytometry. beta-arrestin 1 C-terminal peptide binding to AP2 beta2-adaptin appendage (human). FITC-arrestin peptide / GST-AP2 beads; AP2 beta2 appendage carries R879A mutation. inhibition, % at 10 µM. 340,000 tested, 0.31% active. AID 504490, 2011;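 active = inhibition above a set limit, near 3 SD of compounds lacking own fluorescence, cut at about 54% in these data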;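 also: plate controls were DMSO wells for no effect and 5 µM unlabelled arrestin peptide for full effect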
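Test system: GST-tagged AP2 beta2-adaptin appendage (R879A) on 4 µm glutathione beads; also added: fluorescein-tagged arrestin peptide at 50 nM final; timing: 12 min plus 1 h, RT; signal: flow cytometry, FL1 (488/535 nm); read-out: percent drop in bead-associated FITC signal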
Env fusion inh – inhibitors of HIV-1 Env-driven cell-cell fusion, primary screen, HeLa-JRFL effector, CEM21 target cells, luciferase; inhibition, % at 12.3 µM; 360,000 tested, 1.1% active; AID 651610, 2012;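 active = mean replicate inhibition score of at least 50 and every replicate individually at or above 50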;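 also: 0% = plate neutral controls and 100% = maraviroc near 300 nM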
Glyco luc inh – increase of ERlucT glycosylation luciferase signal, primary screen, N-linked glycosylation inhibitor project, D54 ERlucT cells, luminescence, set 2; D54 ERlucT glycosylation luciferase reporter, 24 h; percent of 100 nM tunicamycin response; reporter increase, % at 12.5 µM; 360,000 tested, 0.23% active; AID 588692, 2011;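 active = mean luciferase reporter signal, scaled so untreated is 0 and the glycosylation-blocking control 100, at or above a set limit in every replicate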;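 also: luciferase carries N-glycosylation sites so blocking glycosylation raises the light; 0% = median of neutral control wells and 100% = median of 100 nM tunicamycin wells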
PfHsp90 yeast 2 – growth inhibition of PfHsp90-expressing yeast, primary screen, antimalarial PfHsp90 inhibitor project, S. cerevisiae, BacTiter-Glo luminescence, single point, set 2 | BacTiter-Glo ATP, 48 h; yeast lacking PDR1 and PDR3 efflux regulators | 310,000 tested, 0.32% active | inhibition, % at 9.4 µM;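 active = every replicate shows inhibition above about 80%, whatever the replicate mean, limit read from the data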;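 also: 0% = DMSO neutral controls and 100% = 20 µM radicicol positive controls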
PAX8 reporter – inhibitors of PAX8-driven TPO luciferase reporter, primary screen, RMG-I cells, single concentration; SteadyGlo, 24 h; inhibition, % at 12.6 µM; 360,000 tested, 1.2% active;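 active = mean replicate inhibition at least 60% with every replicate also reaching 60%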;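 also: luciferase light reporting Pax8 driven TPO promoter activity; plate controls were median of neutral control wells for no effect and mitoxantrone controls for full effect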
Rtt109 HAT inh – inhibitors of C. albicans Rtt109/Vps75 HAT, primary screen, biochemical, ThioGlo CoA-SH fluorescence, plate reader; AID 540336, 2011; 330,000 tested, 0.16% active; purified Rtt109/Vps75, 4 h; inhibition, % at 34.9 µM;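 active = inhibition of at least 50% in every replicate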
Arr AP2 CP1 – inhibitors of arrestin peptide binding to AP2, confirmation, biochemical, cherry pick 1, flow cytometry beads; AID 504908, 2011; inhibition, % at 10 µM; 1,300 tested, 2% active; GST-AP2 beads, FITC arrestin peptide binding; GST-fused beta2-adaptin appendage, R879A mutant; shares compounds with Arr AP2 block;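 active = inhibition above a set limit, roughly 3 SD of non-fluorescent compound noise, cut at about 38% in these data; inactive = inhibition at or below that limit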;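 also: loss of bead fluorescence from 50 nM FITC arrestin peptide bound to appendage; 0% = negative control wells and 100% = excess unlabelled arrestin peptide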
Target sequence (P63010 whole entry, looked up, the tested form may be a part, one chain of several): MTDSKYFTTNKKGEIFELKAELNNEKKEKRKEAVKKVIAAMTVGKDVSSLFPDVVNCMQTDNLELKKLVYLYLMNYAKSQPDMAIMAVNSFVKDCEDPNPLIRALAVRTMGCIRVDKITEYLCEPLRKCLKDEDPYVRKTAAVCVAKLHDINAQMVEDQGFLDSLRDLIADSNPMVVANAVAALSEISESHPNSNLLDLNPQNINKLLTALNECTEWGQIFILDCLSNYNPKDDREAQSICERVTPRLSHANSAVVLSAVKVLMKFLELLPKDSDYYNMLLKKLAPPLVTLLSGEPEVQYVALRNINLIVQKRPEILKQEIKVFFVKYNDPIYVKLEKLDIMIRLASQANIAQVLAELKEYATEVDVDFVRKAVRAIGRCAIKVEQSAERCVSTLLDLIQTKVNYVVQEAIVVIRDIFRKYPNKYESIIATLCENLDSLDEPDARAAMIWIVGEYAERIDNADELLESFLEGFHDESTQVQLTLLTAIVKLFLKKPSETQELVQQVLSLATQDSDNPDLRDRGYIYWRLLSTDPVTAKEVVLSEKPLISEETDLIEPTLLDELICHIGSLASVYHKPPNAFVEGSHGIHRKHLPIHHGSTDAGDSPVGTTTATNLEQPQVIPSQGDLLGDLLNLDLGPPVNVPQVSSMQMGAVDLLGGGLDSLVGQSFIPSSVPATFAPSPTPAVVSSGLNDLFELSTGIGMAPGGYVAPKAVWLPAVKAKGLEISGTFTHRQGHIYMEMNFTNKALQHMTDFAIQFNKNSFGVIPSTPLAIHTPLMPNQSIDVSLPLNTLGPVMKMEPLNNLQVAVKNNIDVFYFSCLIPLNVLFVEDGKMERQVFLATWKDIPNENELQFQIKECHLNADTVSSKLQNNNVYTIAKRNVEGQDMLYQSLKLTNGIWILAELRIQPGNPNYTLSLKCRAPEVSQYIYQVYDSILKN
GST-FITC bead – GST-fluorescein capture on glutathione beads, confirmation, artefact control for arrestin-AP2 inhibitor project, biochemical, cherry pick 1, flow cytometry. shares compounds with Arr AP2 block. GST-fluorescein binding to GSH beads, fluorescence, counter-screen. inhibition, % at 10 µM. 1,300 tested, 2% active;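 active = inhibition above 50%, about 3 SD of the inhibition seen with non-fluorescent compounds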;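 also: fluorescein maleimide labelled GST captured on 4 micron glutathione beads; higher means more loss of bead fluorescence from quenching or blocked binding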
Active calls of the source: *; [ ] = remark or other dose. This is a sample that favours compounds with a hit; in the whole collection about 2.3% have one here.

Results for CCn1c(=O)n(CC)c2cc(N3CCCC3)c(NC(=O)c3ccc(OC)c(Br)c3)cc21 ?
Arr AP2 block: 33; Env fusion inh: 12; Glyco luc inh: 5; PfHsp90 yeast 2: 5; PAX8 reporter: 5; Rtt109 HAT inh: 24; Arr AP2 CP1: 3; GST-FITC bead: 3

How did CC[N+](C)(C)CC/C=C1/c2ccccc2Sc2ccc(Cl)cc21 do in these assays?
Arr AP2 block: -11; Env fusion inh: 5; Glyco luc inh: 0; PAX8 reporter: 4

How did COc1ccc(-c2cnc3c(NC=O)cc(-c4ccc(S(C)(=O)=O)cc4)cn23)cc1OC do in these assays?
Env fusion inh: 1; Glyco luc inh: 0; PAX8 reporter: 22

How did COc1ccc(C)cc1NC(=O)Nc1cnccn1 do in these assays?
Arr AP2 block: -9; Env fusion inh: -13; Glyco luc inh: 20; PfHsp90 yeast 2: -2; PAX8 reporter: -5; Rtt109 HAT inh: -3; Arr AP2 CP1: 2; GST-FITC bead: 0

How did COc1ccc(S(=O)(=O)N(C)C[C@H]2Oc3ccc(NS(=O)(=O)c4ccc(Cl)cc4)cc3CC(=O)N([C@@H](C)CO)C[C@H]2C)cc1 do in these assays?
Env fusion inh: -6[16.7 µM]; PAX8 reporter: 8

What do the screens show for `COc1ccccc1NC(=O)CNC(c1ccccc1)c1ccccc1`?
Arr AP2 block: 0; Env fusion inh: 22; Glyco luc inh: -2; PfHsp90 yeast 2: -12; PAX8 reporter: -6; Rtt109 HAT inh: 0

Results for COc1ccc(S(=O)(=O)N[C@H]2CC[C@H](CC(=O)N3CCc4ccccc4C3)O[C@@H]2CO)cc1 ?
Env fusion inh: -2[16.7 µM]; PAX8 reporter: 21

Results for COc1ccc(S(=O)(=O)N2CCN(C)CC2)cc1NC(=O)c1ccccc1 ?
Arr AP2 block: -6; Env fusion inh: 5; Glyco luc inh: -1; PfHsp90 yeast 2: 10; PAX8 reporter: 8; Rtt109 HAT inh: -6; Arr AP2 CP1: -3; GST-FITC bead: -7

What do the screens show for `Cc1ccc(-c2nc3cc(C)c(Br)c(C)n3c2Cc2cccc(F)c2)cc1`?
Env fusion inh: -20; Glyco luc inh: -9; PAX8 reporter: 0

Results for COc1ccc(S(=O)(=O)N2CCOCC2)cc1NC(=O)c1ccc(=O)[nH]c1 ?
Arr AP2 block: -3; Glyco luc inh: 2; PfHsp90 yeast 2: -12; PAX8 reporter: 1; Rtt109 HAT inh: 4; Arr AP2 CP1: -8; GST-FITC bead: -1

What do the screens show for `C[C@@H]1CCCCO[C@H](CN(C)C)[C@H](C)CN([C@H](C)CO)C(=O)c2cc(NS(=O)(=O)c3ccc(Cl)cc3)ccc2O1`?
Env fusion inh: -2[16.7 µM]; PAX8 reporter: 8

Results for O=C(C[C@@H]1C[C@H]2c3cc(NC(=O)NC4CCCC4)ccc3O[C@H]2[C@H](CO)O1)NCc1ccccc1 ?
Env fusion inh: -14[16.7 µM]; PAX8 reporter: 15

How did C[C@@H]1CN([C@@H](C)CO)S(=O)(=O)c2ccc(C#CC3CC3)cc2O[C@@H]1CN(C)C(=O)C1CCCCC1 do in these assays?
Env fusion inh: 4[16.7 µM]

What do the screens show for `COc1ccc2oc(C(=O)Nc3nc(C)cs3)c(C)c2c1`?
Arr AP2 block: 63*; Glyco luc inh: -11; PfHsp90 yeast 2: -2; PAX8 reporter: -204; Rtt109 HAT inh: 10; Arr AP2 CP1: -2; GST-FITC bead: 7

What do the screens show for `Cc1ccc(N(CCC#N)C(=O)COC(=O)c2ccccn2)cc1`?
Arr AP2 block: 69*; Glyco luc inh: 2; PfHsp90 yeast 2: -1; PAX8 reporter: 5; Rtt109 HAT inh: 2; Arr AP2 CP1: -6; GST-FITC bead: -1

How did C[C@@H]1CN([C@@H](C)CO)C(=O)Cc2cc(NC(=O)Cc3ccccc3)ccc2O[C@H]1CN(C)S(=O)(=O)c1ccccc1 do in these assays?
Env fusion inh: 17[16.7 µM]; PAX8 reporter: -5

Results for CC(/C=N/Nc1nc2ccccc2[nH]1)=C\c1ccccc1 ?
Arr AP2 block: 107*; Env fusion inh: -271; Glyco luc inh: -11; PfHsp90 yeast 2: 14; PAX8 reporter: -140; Rtt109 HAT inh: -12; Arr AP2 CP1: 1; GST-FITC bead: 9

Results for CO[C@H]1CN(C)C(=O)c2ccc(NC(=O)c3ccccc3)cc2OC[C@@H](C)N(C(=O)CN(C)C)C[C@@H]1C ?
Env fusion inh: 14[16.7 µM]

How did CCN(CC)S(=O)(=O)c1cccc(C(=O)N/N=C/c2cc(OC)c(O)c(OC)c2)c1 do in these assays?
Arr AP2 block: 60*; Env fusion inh: -3; Glyco luc inh: 1; PfHsp90 yeast 2: 2; PAX8 reporter: 18; Rtt109 HAT inh: 2; Arr AP2 CP1: -3; GST-FITC bead: 1

How did Cc1cc(NC(=O)c2cnn3c(C(F)(F)F)cc(-c4ccc(Br)cc4)nc23)no1 do in these assays?
Arr AP2 block: 6; Env fusion inh: -16; Glyco luc inh: -1; PfHsp90 yeast 2: 9; Rtt109 HAT inh: -4; Arr AP2 CP1: -6; GST-FITC bead: -7

Results for O=C(NCCCN1CCCCCC1)c1ccc2c(Cl)c3c(nc2c1)CCCC3 ?
Arr AP2 block: -3; Env fusion inh: 9; Glyco luc inh: -6; PfHsp90 yeast 2: 4; PAX8 reporter: -10; Rtt109 HAT inh: -1

Results for COc1ccc(CC(NC(C)=O)C(=O)NC2CCN(c3nc(C)cc(C)c3C#N)CC2)cc1 (stereo not drawn) ?
Arr AP2 block: 55*; Env fusion inh: -8; Glyco luc inh: 0; PfHsp90 yeast 2: -4; PAX8 reporter: 11; Rtt109 HAT inh: 53*; Arr AP2 CP1: 0; GST-FITC bead: -1

How did O=C1C=CC(=O)c2c(O)c(N3CCN(CCO)CC3)c(Cl)c(O)c21 do in these assays?
Arr AP2 block: 80*; Env fusion inh: -158; Glyco luc inh: -19; PfHsp90 yeast 2: 21; PAX8 reporter: -10; Rtt109 HAT inh: -3; Arr AP2 CP1: 44*; GST-FITC bead: 8

What do the screens show for `CN(CCOc1ccccc1)C(=O)c1cc([N+](=O)[O-])cc([N+](=O)[O-])c1`?
Arr AP2 block: 60*; Env fusion inh: -7; Glyco luc inh: -1; PfHsp90 yeast 2: -6; PAX8 reporter: 0; Rtt109 HAT inh: 3; Arr AP2 CP1: 18; GST-FITC bead: 3

How did COc1ccc(CCN2CC(C(=O)NCCc3ccc(F)cc3)CCC2=O)cc1 (stereo not drawn) do in these assays?
Arr AP2 block: 11; Env fusion inh: -5; Glyco luc inh: -3; PfHsp90 yeast 2: -8; PAX8 reporter: -4; Rtt109 HAT inh: 2; Arr AP2 CP1: 4; GST-FITC bead: -5

From PubChem BioAssay
